Source: ChEMBL document CHEMBL3286180, “Efficacious inhaled PDE4 inhibitors with low emetic potential and long duration of action for the treatment of COPD” (J Med Chem, 2014)
≈ marks a conversion by molar mass, not a printed value. Calls of active or inactive are those of the source. No cut-off for these calls is given here.

What was measured:
PBMC = experiment: Antiinflammatory activity in human PBMC assessed as inhibition of LPS-induced TNFalpha production after 20 hrs by fluorescence linked immunosorbant assay; assay type: functional, cell-based
[1] = Fraction unbound in human plasma; assay type: ADME, cell-free
[2] = Aqueous solubility of the compound at pH 7.4; assay type: physicochemical; details: aqueous medium
[3] = Lipophilicity, log D of the compound; assay type: physicochemical; details: octanol/water
[4] = biological target: 3',5'-cyclic-AMP phosphodiesterase 4B (Homo sapiens, UniProt Q07343); experiment: Inhibition of human recombinant PDE4B using [3H]cAMP by packard topcount scintillation counting analysis
3',5'-cyclic-AMP phosphodiesterase 4B, sequence (Q07343 whole entry): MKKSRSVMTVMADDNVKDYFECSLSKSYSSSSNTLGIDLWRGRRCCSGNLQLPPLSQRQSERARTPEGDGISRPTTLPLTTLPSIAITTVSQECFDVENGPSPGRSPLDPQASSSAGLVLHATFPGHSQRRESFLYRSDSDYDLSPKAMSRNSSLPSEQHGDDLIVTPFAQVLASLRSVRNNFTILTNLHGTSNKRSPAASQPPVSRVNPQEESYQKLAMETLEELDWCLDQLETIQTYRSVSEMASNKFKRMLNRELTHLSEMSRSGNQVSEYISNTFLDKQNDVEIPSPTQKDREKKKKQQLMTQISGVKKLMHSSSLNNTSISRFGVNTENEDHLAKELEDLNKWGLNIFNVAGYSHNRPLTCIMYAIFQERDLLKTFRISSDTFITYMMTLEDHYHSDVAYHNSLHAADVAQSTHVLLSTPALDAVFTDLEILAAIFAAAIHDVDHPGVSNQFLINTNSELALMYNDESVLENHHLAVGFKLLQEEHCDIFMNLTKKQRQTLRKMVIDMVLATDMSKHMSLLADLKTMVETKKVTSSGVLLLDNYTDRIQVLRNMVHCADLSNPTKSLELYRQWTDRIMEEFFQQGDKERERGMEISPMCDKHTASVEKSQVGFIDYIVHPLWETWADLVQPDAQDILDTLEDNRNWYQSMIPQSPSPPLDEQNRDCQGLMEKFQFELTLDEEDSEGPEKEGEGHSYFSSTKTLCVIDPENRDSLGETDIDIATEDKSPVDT

[5] = Clearance in rat at 1 mg/kg, iv; assay type: ADME, organism-based; set-up: dose 1 mg/kg, route intravenous; details: in vivo
How it was run: (§1)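 Rat pharmacokinetics were run at 1 mg/kg, given iv or by intratracheal instillation, with 2−3 animals per study.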

[6] = Volume of distribution at steady state in rat at 1 mg/kg, iv; assay type: ADME, organism-based; set-up: dose 1 mg/kg, route intravenous; details: in vivo, read-out: Vdss
[7] = Half life in rat at 1 mg/kg, iv; assay type: ADME, organism-based; set-up: dose 1 mg/kg, route intravenous; details: in vivo; how it was run: as §1
Cytochrome P450 3A4 = Cytochrome P450 3A4 (Homo sapiens, UniProt P08684); experiment: Inhibition of CYP3A4 (unknown origin); assay type: ADME
Cytochrome P450 3A4, sequence (P08684 whole entry): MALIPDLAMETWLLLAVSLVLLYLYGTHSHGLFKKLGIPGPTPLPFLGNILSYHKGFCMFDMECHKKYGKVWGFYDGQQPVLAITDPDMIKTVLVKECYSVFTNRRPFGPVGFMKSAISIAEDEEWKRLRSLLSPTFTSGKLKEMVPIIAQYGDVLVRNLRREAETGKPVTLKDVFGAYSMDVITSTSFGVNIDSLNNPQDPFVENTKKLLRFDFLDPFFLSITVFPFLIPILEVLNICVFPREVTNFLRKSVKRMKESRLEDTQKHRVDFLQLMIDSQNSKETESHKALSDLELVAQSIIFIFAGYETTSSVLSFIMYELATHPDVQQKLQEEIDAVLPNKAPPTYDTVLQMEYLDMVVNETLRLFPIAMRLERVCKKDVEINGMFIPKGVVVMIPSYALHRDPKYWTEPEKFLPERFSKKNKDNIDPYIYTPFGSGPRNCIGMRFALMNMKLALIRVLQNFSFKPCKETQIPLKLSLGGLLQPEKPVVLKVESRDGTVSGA

Cytochrome P450 2C9 = Cytochrome P450 2C9 (Homo sapiens, UniProt P11712); experiment: Inhibition of CYP2C9 (unknown origin); assay type: ADME
Cytochrome P450 2C9, sequence (P11712 whole entry): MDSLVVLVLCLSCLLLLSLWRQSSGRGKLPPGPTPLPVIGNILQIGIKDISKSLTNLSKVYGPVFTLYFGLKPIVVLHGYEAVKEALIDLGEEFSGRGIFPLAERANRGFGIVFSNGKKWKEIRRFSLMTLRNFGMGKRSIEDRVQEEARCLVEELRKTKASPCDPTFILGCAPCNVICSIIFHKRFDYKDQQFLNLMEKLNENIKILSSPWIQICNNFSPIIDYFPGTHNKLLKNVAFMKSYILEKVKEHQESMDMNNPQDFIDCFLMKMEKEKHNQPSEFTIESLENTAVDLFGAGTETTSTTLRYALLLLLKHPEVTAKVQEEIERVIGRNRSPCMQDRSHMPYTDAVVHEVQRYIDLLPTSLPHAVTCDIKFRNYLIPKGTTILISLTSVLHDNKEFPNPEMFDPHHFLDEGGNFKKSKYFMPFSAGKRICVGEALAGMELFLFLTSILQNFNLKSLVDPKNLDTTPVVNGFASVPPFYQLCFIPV

Cytochrome P450 2D6 = Cytochrome P450 2D6 (Homo sapiens, UniProt P10635); experiment: Inhibition of CYP2D6 (unknown origin); assay type: ADME
Cytochrome P450 2D6, sequence (P10635 whole entry): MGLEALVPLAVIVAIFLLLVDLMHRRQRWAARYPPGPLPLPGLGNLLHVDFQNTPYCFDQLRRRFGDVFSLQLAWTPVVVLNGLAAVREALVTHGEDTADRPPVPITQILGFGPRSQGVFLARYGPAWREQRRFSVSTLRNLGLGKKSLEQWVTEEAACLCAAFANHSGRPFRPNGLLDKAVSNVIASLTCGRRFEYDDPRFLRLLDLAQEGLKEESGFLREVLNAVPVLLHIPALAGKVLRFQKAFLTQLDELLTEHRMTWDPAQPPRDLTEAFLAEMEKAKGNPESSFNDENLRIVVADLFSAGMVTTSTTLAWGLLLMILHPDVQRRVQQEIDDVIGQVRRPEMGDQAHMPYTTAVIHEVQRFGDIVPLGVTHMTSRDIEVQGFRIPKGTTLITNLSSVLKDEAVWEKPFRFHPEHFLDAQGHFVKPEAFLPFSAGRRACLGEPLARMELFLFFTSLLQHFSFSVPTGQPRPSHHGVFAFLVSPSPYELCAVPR

Cytochrome P450 1A2 = biological target: T1, Cytochrome P450 1A2 (Homo sapiens, UniProt P05177); experiment: Inhibition of CYP1A2 (unknown origin); assay type: ADME
T1 sequence (P05177 whole entry): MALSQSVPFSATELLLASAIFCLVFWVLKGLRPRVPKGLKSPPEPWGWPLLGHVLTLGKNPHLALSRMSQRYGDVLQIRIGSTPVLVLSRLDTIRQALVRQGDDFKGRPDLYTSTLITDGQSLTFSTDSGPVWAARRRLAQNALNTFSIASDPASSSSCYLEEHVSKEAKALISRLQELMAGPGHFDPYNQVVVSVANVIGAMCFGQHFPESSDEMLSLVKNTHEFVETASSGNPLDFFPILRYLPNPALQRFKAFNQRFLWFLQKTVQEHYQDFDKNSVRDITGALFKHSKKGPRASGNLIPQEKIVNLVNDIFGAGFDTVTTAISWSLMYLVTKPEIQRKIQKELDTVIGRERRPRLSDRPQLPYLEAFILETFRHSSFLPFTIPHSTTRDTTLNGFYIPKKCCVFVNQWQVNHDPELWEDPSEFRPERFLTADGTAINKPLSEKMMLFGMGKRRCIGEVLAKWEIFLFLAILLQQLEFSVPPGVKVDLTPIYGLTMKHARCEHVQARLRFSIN

Cytochrome P450 2C19 = Cytochrome P450 2C19 (Homo sapiens, UniProt P33261); experiment: Inhibition of CYP2C19 (unknown origin); assay type: ADME
Cytochrome P450 2C19, sequence (P33261 whole entry): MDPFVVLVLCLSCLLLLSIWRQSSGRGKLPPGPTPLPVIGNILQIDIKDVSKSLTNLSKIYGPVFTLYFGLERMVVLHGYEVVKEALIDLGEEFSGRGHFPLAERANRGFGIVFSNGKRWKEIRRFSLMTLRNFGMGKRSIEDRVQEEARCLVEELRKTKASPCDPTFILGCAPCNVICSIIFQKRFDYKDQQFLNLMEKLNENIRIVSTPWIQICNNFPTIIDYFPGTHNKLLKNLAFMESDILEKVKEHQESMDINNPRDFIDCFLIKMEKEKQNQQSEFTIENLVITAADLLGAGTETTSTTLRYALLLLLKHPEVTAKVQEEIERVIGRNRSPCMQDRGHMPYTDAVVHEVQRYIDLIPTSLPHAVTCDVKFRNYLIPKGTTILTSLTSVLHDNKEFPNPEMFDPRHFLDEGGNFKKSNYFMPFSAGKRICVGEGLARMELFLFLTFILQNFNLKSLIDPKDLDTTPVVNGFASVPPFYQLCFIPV

Rattus norvegicus [8] = experiment: Apparent volume of distribution in rat at 1 mg/kg, iv; assay type: ADME, organism-based; set-up: dose 1 mg/kg, route intravenous; details: in vivo; how it was run: as §1
Rattus norvegicus [9] = experiment: Antiinflammatory activity in Sprague-Dawley rat assessed as inhibition of LPS-induced bronchoalveolar lavage neutrophils measured as LPS duration at 0.1 mg/ml, inhalation administered as nebulized suspension; assay type: functional, organism-based
How it was run: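 Duration protocol: rats received a nose-only inhalation of nebulized aqueous compound solution 12 h before LPS challenge. Dose is expressed as mg/mL nebulizer concentration. Readout was LPS-induced pulmonary neutrophilia, with terminal lung concentration (nM) measured. Groups held 8−10 animals per treatment.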

Rattus norvegicus [10] = experiment: Antiinflammatory activity in Sprague-Dawley rat assessed as inhibition of LPS-induced bronchoalveolar lavage neutrophils at 0.03 mg/ml, inhalation administered as nebulized suspension; assay type: functional, organism-based
How it was run: (§2)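 Rats were given the compound as an aqueous nebulized aerosol by nose-only inhalation 30 min before LPS challenge. Dose is expressed as mg/mL nebulizer concentration. Lung neutrophilia was the readout, and terminal lung concentration (nM) was measured. Groups held 8−10 animals per treatment.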

Rattus norvegicus [11] = experiment: Antiinflammatory activity in nasally dosed Sprague-Dawley rat assessed as inhibition of LPS-induced bronchoalveolar lavage neutrophils measured as nebulizer concentration administered as […]; assay type: functional
How it was run: (§3)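 ED80 was derived from the nose-only nebulized-solution dose response in rats dosed 30 min before LPS challenge, with neutrophilia as the readout. ED80 is given as nebulizer concentration, as the matching terminal total lung concentration, and as lung deposited dose estimated from measured filter sample and terminal lung levels.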

Rattus norvegicus [12] = experiment: Antiinflammatory activity in nasally dosed Sprague-Dawley rat assessed as inhibition of LPS-induced bronchoalveolar lavage neutrophils measured as lung concentration administered as […]; assay type: functional; how it was run: as §3
Rattus norvegicus [13] = experiment: Antiinflammatory activity in nasally dosed Sprague-Dawley rat assessed as inhibition of LPS-induced bronchoalveolar lavage neutrophils measured as lung deposited dose administered as […]; assay type: functional; how it was run: as §3
Rattus norvegicus [14] = experiment: Antiinflammatory activity in Sprague-Dawley rat assessed as inhibition of LPS-induced bronchoalveolar lavage neutrophils at 0.01 mg/ml, inhalation administered as nebulized suspension; assay type: functional; how it was run: as §2

Row | Structure (SMILES) | IC50 (PBMC) [nM] | fraction unbound [1] | solubility [2] [µM] | logD [3] | IC50 [4] [nM] | other results
1 | Cc1cc(C(=O)N[C@H]2CC[C@@H](NC(=O)c3cc(F)cnc3Oc3cccc(-c4cccc(CN5C[C@@H](C)N[C@@H](C)C5)c4)c3)CC2)nn1C | 0.0794 | 0.18 | > 1500 | 2.1 |  | 
2 | CN(C)Cc1cc(O)ccc1-c1cccc(Oc2ncc(F)cc2C(=O)N[C@H]2CC[C@@H](NC(=O)c3cccc4ocnc34)CC2)c1 |  |  |  |  | 0.316 | 
3 | Cc1cc(C(=O)N[C@H]2CC[C@@H](NC(=O)c3cc(F)cnc3Oc3cccc(-c4cc(O)cc(CN5C[C@@H](C)N[C@@H](C)C5)c4)c3)CC2)nn1C | 0.398 | 0.35 | > 1500 | 2.2 |  | 
4 | Cc1cc(C(=O)N[C@H]2CC[C@@H](NC(=O)c3cc(F)cnc3Oc3cccc(-c4ccc(CCN5CCC(N6CCCC6)CC5)cc4)c3)CC2)nn1C | 0.0316 | 0.042 | 120 (≈ 84.9 µg/mL) | 2.4 | 0.0398 | clearance [5]: 74 mL/min/kg; Vd [6]: 44 L/kg; half-life [7]: 540 min; IC50 (Cytochrome P450 3A4): > 1000 nM; IC50 (Cytochrome P450 2C9): > 1000 nM; IC50 (Cytochrome P450 2D6): > 1000 nM; IC50 (Cytochrome P450 1A2): > 1000 nM; IC50 (Cytochrome P450 2C19): > 1000 nM; Vz/F (Rattus norvegicus [8]): 59 L/kg; inhibition (Rattus norvegicus [9]): Active
5 | Cc1nc(C(=O)N[C@H]2CC[C@@H](NC(=O)c3cc(F)cnc3Oc3cccc(-c4ccc(CN5C[C@@H](C)N[C@@H](C)C5)cc4)c3)CC2)cs1 |  |  |  |  |  | pIC50 [4]: 10.2
6 | CN(C)Cc1cc(O)ccc1-c1cccc(Oc2ncc(F)cc2C(=O)N[C@H]2CC[C@@H](NC(=O)c3cccc4oc(=O)[nH]c34)CC2)c1 |  |  |  |  | 20 | 
7 | C[C@@H]1CN(Cc2ccc(-c3cccc(Oc4ncc(F)cc4C(=O)N[C@H]4CC[C@@H](NC(=O)c5ncccc5O)CC4)c3)cc2)C[C@H](C)N1 |  |  |  |  | 0.126 | 
8 | C[C@@H]1CN(Cc2ccc(-c3cccc(Oc4ncc(F)cc4C(=O)N[C@H]4CC[C@@H](NC(=O)c5cc6ccccn6n5)CC4)c3)cc2)C[C@H](C)N1 | 0.0794 | 0.045 | 580 (≈ 392 µg/mL) | 2.7 |  | inhibition (Rattus norvegicus [10]): Active; clearance [5]: 58 mL/min/kg; Vd [6]: 13 L/kg; half-life [7]: 348 min; IC50 (Cytochrome P450 3A4): 398 nM; IC50 (Cytochrome P450 2C9): > 1000 nM; Vz/F (Rattus norvegicus [8]): 30 L/kg
9 | Cc1csc(C(=O)N[C@H]2CC[C@@H](NC(=O)c3cc(F)cnc3Oc3cccc(-c4ccc(CN5C[C@@H](C)N[C@@H](C)C5)cc4)c3)CC2)n1 |  |  |  |  | 0.0316 | 
10 | O=C(N[C@H]1CC[C@@H](NC(=O)c2nc3ccccc3[nH]c2=O)CC1)c1cc(F)cnc1Oc1cccc(-c2ccc(O)cc2CN2CCOCC2)c1 |  |  |  |  | 0.316 | 
11 | O=C(N[C@H]1CC[C@@H](NC(=O)c2cc(F)cnc2Oc2cccc(-c3ccc(O)cc3CN3CCOCC3)c2)CC1)c1cncc(O)c1 |  |  |  |  | 2.51 | 
12 | Cc1cc(C(=O)N[C@H]2CC[C@@H](NC(=O)c3cc(F)cnc3Oc3cccc(-c4ccc(O)c(CN5C[C@@H](C)N[C@@H](C)C5)c4)c3)CC2)nn1C | 0.0316 | 0.16 | 970 (≈ 650 µg/mL) | 2.3 |  | 
13 | Cc1cc(C)n2ncc(C(=O)N[C@H]3CC[C@@H](NC(=O)c4cc(F)cnc4Oc4cccc(-c5ccc(O)cc5CN5CCOCC5)c4)CC3)c2n1 |  |  |  |  | 0.0501 | 
14 | Cc1cc(C(=O)N[C@H]2CC[C@@H](NC(=O)c3cc(F)cnc3Oc3cccc(-c4ccc(CN5C[C@@H](C)N[C@@H](C)C5)c(O)c4)c3)CC2)nn1C |  | 0.12 | 890 (≈ 596 µg/mL) | 2.4 |  | 
15 | Cc1cc(C(=O)N[C@H]2CC[C@@H](NC(=O)c3cc(F)cnc3Oc3cccc(-c4ccc(CCCN5C[C@@H](C)N[C@@H](C)C5)cc4)c3)CC2)nn1C | 0.0631 | 0.045 | 130 (≈ 88.6 µg/mL) | 2.6 | 0.02 | inhibition (Rattus norvegicus [10]): Active; clearance [5]: 68 mL/min/kg; Vd [6]: 21 L/kg; half-life [7]: 420 min; IC50 (Cytochrome P450 3A4): > 1000 nM; IC50 (Cytochrome P450 2C9): > 1000 nM; IC50 (Cytochrome P450 2D6): > 1000 nM; IC50 (Cytochrome P450 1A2): > 1000 nM; IC50 (Cytochrome P450 2C19): > 1000 nM; Vz/F (Rattus norvegicus [8]): 41 L/kg; ED80 (Rattus norvegicus [11]): 0.05 mg/mL (≈ 73.3 µM); inhibition (Rattus norvegicus [9]): Active; ED80 (Rattus norvegicus [12]): 60 nM; ED80 (Rattus norvegicus [13]): 0.6 µg/kg
16 | Cc1cc(C(=O)N[C@H]2CC[C@@H](NC(=O)c3cc(F)cnc3Oc3cccc(-c4ccc(CN5C[C@@H](C)N[C@@H](C)C5)cc4)c3)CC2)nn1C | 0.1 | 0.11 | 1300 (≈ 850 µg/mL) | 2.4 |  | 
17 | Cc1csc(C(=O)N[C@H]2CC[C@@H](NC(=O)c3cc(F)cnc3Oc3cccc(-c4ccc(CN5C[C@@H](C)N[C@@H](C)C5)cc4CN4CCOCC4)c3)CC2)n1.O=C(O)C(F)(F)F |  |  | > 1400 |  |  | 
18 | Cc1cc(C(=O)N[C@H]2CC[C@@H](NC(=O)c3cc(F)cnc3Oc3cccc(-c4cccc(CN5C[C@@H](C)N[C@@H](C)C5)c4O)c3)CC2)nn1C | 3.16 | 0.091 | 470 (≈ 315 µg/mL) | 2.8 |  | 
19 | Cc1cccc2nc(C(=O)N[C@H]3CC[C@@H](NC(=O)c4cc(F)cnc4Oc4cccc(-c5ccc(CN6C[C@@H](C)N[C@@H](C)C6)cc5)c4)CC3)cn12 | 0.126 | 0.012 | 460 (≈ 317 µg/mL) | 2.7 |  | clearance [5]: 61 mL/min/kg; Vd [6]: 14 L/kg; half-life [7]: 318 min; IC50 (Cytochrome P450 3A4): > 1000 nM; IC50 (Cytochrome P450 2C9): > 1000 nM; IC50 (Cytochrome P450 2D6): > 1000 nM; IC50 (Cytochrome P450 1A2): > 1000 nM; IC50 (Cytochrome P450 2C19): > 1000 nM; Vz/F (Rattus norvegicus [8]): 28 L/kg
20 | Cc1csc(C(=O)N[C@H]2CC[C@@H](NC(=O)c3cc(F)cnc3Oc3cccc(-c4ccc(CN5C[C@@H](C)N[C@@H](C)C5)cc4CN4CCOCC4)c3)CC2)n1 |  |  |  |  |  | inhibition (Rattus norvegicus [10]): Active; inhibition (Rattus norvegicus [14]): Active
